Reference: PMC4012894 (Journal of the American Chemical Society, 2014)

What was measured:
[1] = system: PikCD50N/H238A-RhFRED; assay: Total turnover number; assay type: biochemical; details: PikCD50N/H238A-RhFRED double mutant
Procedure, shortened: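 Double mutant made by adding H238A to the PikCD50N-RhFRED fusion, to probe the H238 H-bond to the anchoring-group carbonyl. TTN is expressed relative to moles of enzyme.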

[2] = target: T1, PikCD50N-RhFRED (Streptomyces venezuelae, UniProt O87605, D50N); assay: Spectroscopic equilibrium substrate binding assay, PikCD50N-RhFRED
T1 sequence (O87605 1-416 D50N): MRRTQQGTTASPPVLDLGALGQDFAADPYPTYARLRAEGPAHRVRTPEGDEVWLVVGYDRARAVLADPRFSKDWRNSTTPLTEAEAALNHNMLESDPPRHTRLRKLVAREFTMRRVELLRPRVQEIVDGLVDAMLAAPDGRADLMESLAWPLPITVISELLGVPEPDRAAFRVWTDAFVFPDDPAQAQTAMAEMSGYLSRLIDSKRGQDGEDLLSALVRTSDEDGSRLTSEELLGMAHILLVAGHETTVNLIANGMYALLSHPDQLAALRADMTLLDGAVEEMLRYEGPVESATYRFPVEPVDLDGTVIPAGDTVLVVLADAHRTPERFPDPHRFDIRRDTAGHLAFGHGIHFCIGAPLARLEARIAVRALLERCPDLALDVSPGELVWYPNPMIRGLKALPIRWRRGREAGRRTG
T1 sequence (Q8KU27 445-773 partner): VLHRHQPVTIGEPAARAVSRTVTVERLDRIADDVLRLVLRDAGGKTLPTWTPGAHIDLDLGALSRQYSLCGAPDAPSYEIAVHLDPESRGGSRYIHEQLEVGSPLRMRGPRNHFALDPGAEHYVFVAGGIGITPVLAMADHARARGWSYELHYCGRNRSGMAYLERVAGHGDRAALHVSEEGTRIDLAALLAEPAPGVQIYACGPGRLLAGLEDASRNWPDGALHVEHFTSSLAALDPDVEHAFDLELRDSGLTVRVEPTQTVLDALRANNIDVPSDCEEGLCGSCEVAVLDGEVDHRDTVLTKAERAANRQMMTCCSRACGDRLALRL

[3] = target: T2, PikCD50NH238A (Streptomyces venezuelae, UniProt O87605, D50N/H238A); assay: Spectroscopic equilibrium substrate binding assay, PikCD50NH238A mutant
T2 sequence (O87605 1-416 D50N/H238A): T1 sequence (O87605 1-416 D50N)
T2 sequence (Q8KU27 445-773 partner): T1 sequence (Q8KU27 445-773 partner)

[4] = target: T1, PikCD50N-RhFRED; assay: PikCD50N-RhFRED analytical-scale enzymatic reactions; assay type: biochemical; details: for preferred site of hydroxylation (regioselectivity in words): PikCD50N-RhFRED; for hydroxylation by PikCD50N-RhFRED (result in words): 0.5 mol % enzyme (5 μM enzyme, 1 mM substrate)

Structure (SMILES) | TTN D50NH238A [1] | Kd [2] [µM] | Kd [3] [µM] | preferred site of hydroxylation (regioselectivity in words) [4] | hydroxylation by PikCD50N-RhFRED (result in words) [4]
CC[C@H]1OC(=O)[C@H](C)[C@@H](OC(=O)CCN(C)C)[C@@H](C)C[C@@H](C)C(=O)/C=C/[C@H]1C [8b] | 870 ± 38 | 81 ± 15 | 161 ± 25 |  | 
CC[C@H]1OC(=O)[C@H](C)[C@@H](OC(=O)[C@H]2CCCN2C)[C@@H](C)C[C@@H](C)C(=O)/C=C/[C@H]1C [12a] | 542 ± 30 | 47 ± 3 | 19 ± 1.3 | preferential C-10 hydroxylation | 
CC[C@H]1OC(=O)[C@H](C)[C@@H](OC(=O)[C@@H]2CCCN2C)[C@@H](C)C[C@@H](C)C(=O)/C=C/[C@H]1C [12b] | 538 ± 20 | 28 ± 5.4 | 21 ± 0.7 | preferential C-10 hydroxylation | 
CC[C@H]1OC(=O)[C@H](C)[C@@H](OC(=O)c2ccc(CN(C)C)cc2)[C@@H](C)C[C@@H](C)C(=O)/C=C/[C@H]1C [16a] | 816 ± 33 |  |  | highly regioselective allylic hydroxylation at C-10 | converted to monohydroxylated products
CC[C@H]1OC(=O)[C@H](C)[C@@H](OC(=O)c2cccc(CN(C)C)c2)[C@@H](C)C[C@@H](C)C(=O)/C=C/[C@H]1C [16b] | 922 ± 35 |  |  | highly regioselective allylic hydroxylation at C-10 | converted to monohydroxylated products
CC[C@H]1OC(=O)[C@H](C)[C@@H](OC(=O)CCCN(C)C)[C@@H](C)C[C@@H](C)C(=O)/C=C/[C@H]1C [compound 10] | 853 ± 38 | 123 ± 14 | 168 ± 19 |  | 
CC[C@H]1OC(=O)[C@H](C)[C@@H](OC(=O)c2ccccc2CN(C)C)[C@@H](C)C[C@@H](C)C(=O)/C=C/[C@H]1C [compound 14] | 491 ± 26 |  |  | favor C-12 hydroxylation | converted to monohydroxylated products
